Experiment [1] deals with Brassica rapa subsp. oleifera. Briefly: Inhibition of Brassica rapa subsp. oleifera root growth at 10 mg/L. It is filed as functional.
Experiment [2] deals with Brassica rapa subsp. oleifera. Briefly: Inhibition of Brassica rapa subsp. oleifera at 100 mg/L. The format is functional. Summed up: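 Rape (Brassica campestris L.) root growth assay, per the group's earlier published method; compound tested at 100 mg L-1; read-out is root length inhibition (%); monosulfuron used as reference herbicide.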
Experiment [3] addresses T1, Acetolactate synthase, chloroplastic (Arabidopsis thaliana) (UniProt P17597).
T1 sequence (whole entry): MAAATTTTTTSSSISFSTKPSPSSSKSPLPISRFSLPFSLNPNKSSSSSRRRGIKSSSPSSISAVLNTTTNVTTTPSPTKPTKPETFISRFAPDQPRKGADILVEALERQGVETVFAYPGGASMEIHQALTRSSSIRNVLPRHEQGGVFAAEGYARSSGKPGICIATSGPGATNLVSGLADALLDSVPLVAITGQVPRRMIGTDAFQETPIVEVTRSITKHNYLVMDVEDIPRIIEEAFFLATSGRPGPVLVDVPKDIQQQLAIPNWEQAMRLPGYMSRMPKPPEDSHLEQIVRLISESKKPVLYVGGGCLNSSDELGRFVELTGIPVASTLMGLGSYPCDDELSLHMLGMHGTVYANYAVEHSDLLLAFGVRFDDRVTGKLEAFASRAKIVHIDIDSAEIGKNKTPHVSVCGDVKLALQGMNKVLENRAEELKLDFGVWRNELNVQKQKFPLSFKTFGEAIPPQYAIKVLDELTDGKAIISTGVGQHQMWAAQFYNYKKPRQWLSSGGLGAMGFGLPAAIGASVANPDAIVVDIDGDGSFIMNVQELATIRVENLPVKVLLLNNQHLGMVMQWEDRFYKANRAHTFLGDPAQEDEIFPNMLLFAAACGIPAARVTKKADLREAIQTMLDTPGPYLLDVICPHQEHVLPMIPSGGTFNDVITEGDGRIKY
Briefly: Inhibition of Arabidopsis thaliana AHAS at 100 mg/L colorimetric assay. In outline:
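Expressed and purified A. thaliana AHAS tested at a single concentration of 100 mg L-1. Enzyme activity was read by a colorimetric method described earlier, and the result is given as percent inhibition of AtAHAS activity.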

Results on 33 compounds are retold here after ChEMBL document CHEMBL3045582, “Chemical synthesis, in vitro acetohydroxyacid synthase (AHAS) inhibition, herbicidal activity, and computational studies of isatin derivatives” (2011).

The term inhibition denotes the change of the read-out against control, counted positive when it falls. Read a high inhibition as a response far below the control.

For the compound `CC(C)(C)c1ccc(CN2C(=O)/C(=N\NC(=O)c3ccccc3)c3ccccc32)cc1`, at 10 µg/mL the inhibition in experiment [1] was 0%. In experiment [2], this compound yielded an inhibition at 100 µg/mL of 15%. This compound also registered an inhibition in experiment [3] of 60%.

For `O=C1Nc2ccc(C(F)(F)F)cc2C1=O`, in experiment [1], the inhibition at 10 µg/mL came out at 27%. Further, in experiment [2], 100 µg/mL produced 93% inhibition. In addition, the inhibition in experiment [3] turned out to be 60%.

In experiment [1], `O=C1Nc2ccc(Cl)cc2C1=O` came in with an inhibition at 10 µg/mL of 28%. Moreover, testing at 100 µg/mL in experiment [2] gave an inhibition of 95%. This compound showed an inhibition in experiment [3] of 55%.

On to `O=C(N/N=C1\C(=O)N(Cc2ccc(Cl)cc2Cl)c2ccccc21)c1ccccc1`, for which the inhibition at 10 µg/mL in experiment [1] came out at 0%. The same compound displayed an inhibition at 100 µg/mL in experiment [2] of 6%. The compound also displayed an inhibition in experiment [3] of 50%.

In experiment [1], `CN1C(=O)C(=O)c2cccc(Cl)c21` came in with an inhibition at 10 µg/mL of 31%. Further, the inhibition at 100 µg/mL in experiment [2] came out at 59%. In experiment [3], this compound gave an inhibition of 80%.

`Cc1ccnc(NC(=O)NS(=O)(=O)c2ccccc2C(=O)O)n1` [MONOSULFURON] had an inhibition at 10 µg/mL in experiment [1] of 64%. This compound gave an inhibition at 100 µg/mL in experiment [2] of 78%. The compound also showed an inhibition in experiment [3] of 90%.

The compound `O=C1Nc2c(I)cccc2/C1=N/NC(=O)c1cccc(F)c1` returned an inhibition at 10 µg/mL in experiment [1] of 51%. Testing at 100 µg/mL in experiment [2] gave an inhibition of 81%. The inhibition in experiment [3] was 75%.

In turn, `Cc1cc(Cl)cc2c1NC(=O)C2=O` came in with an inhibition at 10 µg/mL in experiment [1] of 10%. In experiment [2], this compound showed an inhibition at 100 µg/mL of 65%. Besides, in experiment [3], the inhibition was 65%.

In experiment [1], `O=C1Nc2c(Br)cccc2/C1=N/NC(=O)c1ccccc1F` came in with an inhibition at 10 µg/mL of 14%. In experiment [2], this compound returned an inhibition at 100 µg/mL of 39%. In experiment [3], the inhibition is 95%.

Compound `O=C1Nc2ccc(F)cc2C1=O` [5-FLUOROISATIN] gave an inhibition at 10 µg/mL in experiment [1] of 52%. In experiment [2], this compound gave an inhibition at 100 µg/mL of 88%. The inhibition in experiment [3] turned out to be 65%.

As to `O=C1Nc2ccc([N+](=O)[O-])cc2C1=O` [5-NITROISATIN], testing at 10 µg/mL in experiment [1] gave an inhibition of 7%. In addition, in experiment [2], 100 µg/mL produced 82% inhibition. The inhibition in experiment [3] came to 60%.

In experiment [1], `Cc1cc(C)n(CC(=O)N/N=C2\C(=O)Nc3ccccc32)n1` gave an inhibition at 10 µg/mL of 0%. Also, the inhibition at 100 µg/mL in experiment [2] was found to be 27%. Also, the inhibition in experiment [3] was 35%.

In experiment [1], `Cc1nc(C)c(C(=O)N/N=C2\C(=O)Nc3ccccc32)s1` showed an inhibition at 10 µg/mL of 0%. In addition, the inhibition at 100 µg/mL in experiment [2] worked out at 21%. Also, in experiment [3], the inhibition was 30%.

In the case of `CN1C(=O)C(=O)c2cc(F)ccc21`, 10 µg/mL produced 19% inhibition in experiment [1]. In addition, in experiment [2], the inhibition at 100 µg/mL is 59%. For the same compound, the inhibition in experiment [3] is 60%.

For the compound `Cc1ccc2c(c1)C(=O)C(=O)N2`, the inhibition at 10 µg/mL in experiment [1] turned out to be 13%. Also, the inhibition at 100 µg/mL in experiment [2] was determined as 80%. Moreover, the inhibition in experiment [3] stood at 50%.

`Cc1ccccc1CN1C(=O)/C(=N\NC(=O)c2ccccc2)c2ccccc21` gave an inhibition at 10 µg/mL in experiment [1] of 0%. Also, in experiment [2], at 100 µg/mL the inhibition was 0%. Besides, the inhibition in experiment [3] was found to be 50%.

`CN1C(=O)C(=O)c2cc(Cl)ccc21` displayed an inhibition at 10 µg/mL in experiment [1] of 20%. In addition, the inhibition at 100 µg/mL in experiment [2] turned out to be 53%. Moreover, the inhibition in experiment [3] is 60%.

`CN1C(=O)C(=O)c2cc(I)ccc21` gave an inhibition at 10 µg/mL in experiment [1] of 13%. For the same compound, in experiment [2], at 100 µg/mL the inhibition was 27%. This compound came in with an inhibition in experiment [3] of 60%.

Compound `N#Cc1ccc(CN2C(=O)/C(=N\NC(=O)c3ccccc3)c3ccccc32)cc1` had an inhibition at 10 µg/mL in experiment [1] of 2%. Moreover, in experiment [2], the inhibition at 100 µg/mL was 48%. Moreover, the inhibition in experiment [3] was 20%.

Consider `CN1C(=O)C(=O)c2ccccc21`, for which, in experiment [1], testing at 10 µg/mL gave an inhibition of 7%. Further, the inhibition at 100 µg/mL in experiment [2] was found to be 24%. The same compound returned an inhibition in experiment [3] of 50%.

Take `O=C1Nc2ccccc2/C1=N/Nc1ncccc1Cl`: the inhibition at 10 µg/mL in experiment [1] is 0%. The same compound yielded an inhibition at 100 µg/mL in experiment [2] of 19%. The inhibition in experiment [3] turned out to be 70%.

The compound `O=C1Nc2ccc(S(=O)(=O)O)cc2C1=O` displayed an inhibition at 10 µg/mL in experiment [1] of 4%. This compound also registered an inhibition at 100 µg/mL in experiment [2] of 18%. This compound also registered an inhibition in experiment [3] of 10%.

With `O=C(N/N=C1\C(=O)N(Cc2cccc(F)c2)c2ccccc21)c1ccccc1`, in experiment [1], the inhibition at 10 µg/mL stood at 0%. For the same compound, in experiment [2], 100 µg/mL produced 40% inhibition. This compound also had an inhibition in experiment [3] of 95%.

As to `O=C1Nc2c(I)cccc2/C1=N/NC(=O)c1ccccc1O`, at 10 µg/mL the inhibition in experiment [1] was 0%. For the same compound, the inhibition at 100 µg/mL in experiment [2] was 25%. Besides, the inhibition in experiment [3] was 95%.

For `O=C1Nc2ccc(I)cc2C1=O` [5-IODOISATIN], the inhibition at 10 µg/mL in experiment [1] stood at 31%. Also, the inhibition at 100 µg/mL in experiment [2] was found to be 92%. Also, the inhibition in experiment [3] came to 70%.

As for `O=C1Nc2ccccc2C1=O` [ISATIN], testing at 10 µg/mL in experiment [1] gave an inhibition of 24%. Further, 100 µg/mL produced 52% inhibition in experiment [2]. The inhibition in experiment [3] was 70%.

In turn, `O=C1Nc2c(Cl)cccc2C1=O` displayed an inhibition at 10 µg/mL in experiment [1] of 51%. The compound also came in with an inhibition at 100 µg/mL in experiment [2] of 83%. This compound gave an inhibition in experiment [3] of 70%.

The compound `Cc1ccc2c(c1)C(=O)C(=O)N2C` registered an inhibition at 10 µg/mL in experiment [1] of 14%. 100 µg/mL produced 26% inhibition in experiment [2]. This compound also registered an inhibition in experiment [3] of 75%.

In experiment [1], `O=C(N/N=C1\C(=O)N(Cc2ccc(F)cc2)c2ccccc21)c1ccccc1` returned an inhibition at 10 µg/mL of 0%. The compound also gave an inhibition at 100 µg/mL in experiment [2] of 15%. The compound also yielded an inhibition in experiment [3] of 80%.

As for `O=C1Nc2c(Br)cccc2/C1=N/NC(=O)c1cccc(F)c1`, in experiment [1], the inhibition at 10 µg/mL was 0%. Moreover, the inhibition at 100 µg/mL in experiment [2] turned out to be 16%. In experiment [3], this compound displayed an inhibition of 60%.

In the case of `O=C1Nc2ccccc2/C1=N/O`, in experiment [1], the inhibition at 10 µg/mL was 0%. In experiment [2], the inhibition at 100 µg/mL came out at 55%. The same compound yielded an inhibition in experiment [3] of 45%.

In turn, `COc1ccc2c(c1)C(=O)C(=O)N2` [5-METHOXYISATIN] came in with an inhibition at 10 µg/mL in experiment [1] of 20%. The inhibition at 100 µg/mL in experiment [2] was found to be 30%. In experiment [3], this compound had an inhibition of 60%.

As for `CN1C(=O)C(=O)c2cc([N+](=O)[O-])ccc21`, the inhibition at 10 µg/mL in experiment [1] turned out to be 2%. For the same compound, at 100 µg/mL the inhibition in experiment [2] was 33%. In addition, the inhibition in experiment [3] worked out at 25%.
